Measured values published in ChEMBL document CHEMBL5346963, “Innovative Strategy toward Mutant CFTR Rescue in Cystic Fibrosis: Design and Synthesis of Thiadiazole Inhibitors of the E3 Ligase RNF5” (J Med Chem, 2023).
One block for each compound: values may come before it. Active and inactive are the calls of the source. Unless noted, no cut-off for these calls is given here.

Columns and labels:
[1] = Aggregation property of the compound in PBS buffer at pH 7.5 by 1D 1H-NMR analysis; assay type: physicochemical
Procedure, shortened: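 Solubility by 1H 1D NMR and aggregation by WaterLOGSY at 298 K in PBS pH 7.5 with 1 μM ZnCl2, 1 mM DTT, 10% D2O, 1% DMSO-d6. Theoretical concentrations 20, 50 and 100 μM, with 200 μM 4-trifluoromethyl benzoic acid as internal reference. WaterLOGSY: mixing time 1.7 s, relaxation delay 2 s, 256 scans.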

[2] = molecular target: E3 ubiquitin-protein ligase RNF5 (Homo sapiens) (UniProt Q99942); experiment: Binding affinity to recombinant human RNF5 (1 to 117 residues) expressed in Escherichia coli BL21(DE3) at 50 uM by Microscale thermophoresis analysis
Procedure, shortened: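 Human RNF5 aa 1–117 was expressed GST-tagged in E. coli BL21(DE3) with 0.2 mM IPTG for 5 h at 37 °C. It was purified on glutathione resin, TEV-cleaved, and RED-NHS labelled (5 nM). Binding check was run in PBS with 0.05% Tween-20, 0.1% PEG-8000 and 1 μM ZnCl2, ± 1 mM DTT, at ≤5% DMSO. Medium MST power, 20% excitation.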

CFBE41o- [3] = experiment: Antiproliferative activity against human CFBE41o- cells harbouring CFTR F508del mutant/HS-YFP at 5 uM incubated for 48 hrs; assay type: toxicity, cell-based
Procedure, shortened: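 Cells plated at 5000/well and treated after 6 h with compound (5 μM) or DMSO. Cell-covered area was followed by the YFP signal over 48 h on a high-content imager. Means ± SEM, n = 6. Three independent experiments; ANOVA with Dunnett test.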

CFBE41o- [4] = experiment: Induction of apoptosis in human CFBE41o- cells assessed as increase in apoptosis at 100 uM incubated for 24 hrs by Hoechst 33342 and propidium iodide staining based analysis; assay type: toxicity, cell-based
Procedure, shortened: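 Cells were plated at 10,000/well and treated after 6 h with compound (5, 20, 100 μM), VX-809 (1 μM), MG132 (50 μM) or DMSO for 24 h. Hoechst 33342 counted total nuclei and propidium iodide counted apoptotic nuclei, by high-content imaging. Means ± SEM; ANOVA with Dunnett test.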

[5] = molecular target: Cystic fibrosis transmembrane conductance regulator (Homo sapiens, UniProt P13569, F508DEL); experiment: Corrector activity at CFTR F508del mutant in human CFBE41o- cells coexpressing HS-YFP incubated for 25 mins by microplate reader based analysis; assay type: cell-based
Procedure, shortened: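 CFBE41o– cells stably expressing F508del-CFTR and HS-YFP were treated 24 h after seeding; DMSO and VX-809 (1 μM) served as controls. Cells were stimulated 25 min with forskolin (20 μM) plus VX-770 (1 μM). YFP was read for 2 s before and 12 s after iodide injection. Initial slope came from an exponential fit of the final 11 s. Three independent experiments.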

[6] = tested on: Cystic fibrosis transmembrane conductance regulator (Homo sapiens), P13569 [F508del]; experiment: Corrector activity at CFTR F508del mutant in human CFBE41o- cells assessed as appearance of CFTR mutant forms at 10 uM incubated for 4 hrs by Western blot analysis; assay type: cell-based
[7] = tested on: Cystic fibrosis transmembrane conductance regulator (Homo sapiens), P13569 [F508del]; experiment: Corrector activity at CFTR F508del mutant in human CFBE41o- cells assessed as decrease in accumulation of ubiquitylated CFTR at 10 uM incubated for 4 hrs in presence of MG-132 by Western blot analysis; assay type: cell-based
Procedure, shortened: (§1)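 Confluent CFBE41o– F508del cells were treated 24 h, with MG-132 (10 μM) or DMSO in the last 4 h. Lysate (600 μg protein) was immunoprecipitated with rabbit anti-CFTR (2 μg, 1 h RT) and protein A/G beads, then eluted reducing. Samples ran on 4–15% gradient SDS-PAGE and were western blotted. Bands were read by chemiluminescence, with densitometry of ubiquitylated CFTR.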

[8] = tested on: Cystic fibrosis transmembrane conductance regulator (Homo sapiens), P13569 [F508del]; experiment: Corrector activity at CFTR F508del mutant in human CFBE41o- cells assessed as rescue of CFTR mutant at 3 uM incubated for 24 hrs in presence of VX-661 by Western blot analysis; assay type: cell-based
[9] = tested on: Cystic fibrosis transmembrane conductance regulator (Homo sapiens), P13569 [F508del]; experiment: Corrector activity at CFTR F508del mutant in human CFBE41o- cells assessed as decrease in accumulation of ubiquitylated CFTR at 3 uM incubated for 24 hrs in presence of VX-661 by Western blot analysis; assay type: cell-based; procedure, shortened: as §1
CFBE41o- [10] = experiment: Induction of autophagy in human CFBE41o- cells harbouring CFTR F508del mutant assessed as increase in number of autophagic vacuoles at 20 nM incubated for 3 hrs by confocal microscopy based analysis; assay type: functional, cell-based
Procedure, shortened: (§2)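 CFBE41o– F508del/HS-YFP cells (50,000/well) were treated 24 h with compound (5 μM), VX-809 (1 μM) or DMSO. SAR405 (2 μM) and torin1 (20 nM) were added near the end of incubation. Cells were then loaded with 50 μM MDC in PBS for 10 min at 37 °C, washed, and imaged. MDC spot number was normalized to control. n = 3; ANOVA with Dunnett test.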

CFBE41o- [11] = experiment: Induction of autophagy in human CFBE41o- cells harbouring CFTR F508del mutant assessed as increase in number of autophagic vacuoles at 5 uM incubated for 24 hrs by confocal microscopy based analysis; assay type: functional, cell-based; procedure, shortened: as §2
CFBE41o- [12] = experiment: Induction of autophagy in human CFBE41o- cells harbouring CFTR F508del mutant assessed as increase in number of autophagic vacuoles at 2 uM incubated for 3 hrs by confocal microscopy based analysis; assay type: functional, cell-based; procedure, shortened: as §2

Chain of Cystic fibrosis transmembrane conductance regulator (Homo sapiens), P13569 [F508del] (P13569 as listed by the source): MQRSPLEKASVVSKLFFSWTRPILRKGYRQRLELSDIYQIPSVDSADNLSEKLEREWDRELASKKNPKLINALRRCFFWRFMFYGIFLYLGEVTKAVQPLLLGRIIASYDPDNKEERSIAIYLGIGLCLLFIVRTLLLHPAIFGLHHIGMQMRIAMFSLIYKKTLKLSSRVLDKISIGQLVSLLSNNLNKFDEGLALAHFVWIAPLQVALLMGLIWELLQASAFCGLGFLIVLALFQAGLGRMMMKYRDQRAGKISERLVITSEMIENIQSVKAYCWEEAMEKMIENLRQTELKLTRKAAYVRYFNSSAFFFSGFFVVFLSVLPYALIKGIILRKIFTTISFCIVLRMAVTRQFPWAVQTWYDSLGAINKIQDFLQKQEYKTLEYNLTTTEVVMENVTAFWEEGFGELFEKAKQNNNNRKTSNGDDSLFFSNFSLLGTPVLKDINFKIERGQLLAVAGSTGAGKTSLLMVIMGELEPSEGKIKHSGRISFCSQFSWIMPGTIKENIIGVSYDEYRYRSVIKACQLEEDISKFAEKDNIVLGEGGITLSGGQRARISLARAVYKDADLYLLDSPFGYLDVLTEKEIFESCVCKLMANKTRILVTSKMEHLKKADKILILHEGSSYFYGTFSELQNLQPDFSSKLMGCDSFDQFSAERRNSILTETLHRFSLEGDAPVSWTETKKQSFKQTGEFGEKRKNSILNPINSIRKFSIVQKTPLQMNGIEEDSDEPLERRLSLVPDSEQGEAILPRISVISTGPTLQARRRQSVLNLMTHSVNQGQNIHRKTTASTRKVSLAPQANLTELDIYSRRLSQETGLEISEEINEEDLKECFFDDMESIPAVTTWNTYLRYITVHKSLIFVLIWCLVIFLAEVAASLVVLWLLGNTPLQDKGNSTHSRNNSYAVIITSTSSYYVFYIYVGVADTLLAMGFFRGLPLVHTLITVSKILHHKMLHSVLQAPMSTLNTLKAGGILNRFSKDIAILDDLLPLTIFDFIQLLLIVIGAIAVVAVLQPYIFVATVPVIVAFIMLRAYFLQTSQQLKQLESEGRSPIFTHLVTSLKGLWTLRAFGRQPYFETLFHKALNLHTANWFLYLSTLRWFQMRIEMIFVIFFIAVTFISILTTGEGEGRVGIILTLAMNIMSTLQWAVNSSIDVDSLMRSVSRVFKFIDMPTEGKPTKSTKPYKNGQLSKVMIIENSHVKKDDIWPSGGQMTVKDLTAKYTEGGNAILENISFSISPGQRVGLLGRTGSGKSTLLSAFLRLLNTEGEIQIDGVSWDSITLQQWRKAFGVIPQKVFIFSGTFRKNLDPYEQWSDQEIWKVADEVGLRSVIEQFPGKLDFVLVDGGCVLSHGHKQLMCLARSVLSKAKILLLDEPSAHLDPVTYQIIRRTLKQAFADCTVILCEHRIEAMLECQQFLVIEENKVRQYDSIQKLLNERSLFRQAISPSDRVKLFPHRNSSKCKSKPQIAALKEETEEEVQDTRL
Chain of Cystic fibrosis transmembrane conductance regulator (P13569 as listed by the source): as above
Chain of E3 ubiquitin-protein ligase RNF5 (Homo sapiens) (Q99942 whole entry, the tested form may be a part): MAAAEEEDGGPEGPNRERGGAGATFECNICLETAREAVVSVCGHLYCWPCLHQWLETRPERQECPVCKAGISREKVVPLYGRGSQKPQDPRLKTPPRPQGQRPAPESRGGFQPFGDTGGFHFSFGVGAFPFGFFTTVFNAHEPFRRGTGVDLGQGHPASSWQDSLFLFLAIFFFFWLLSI

Activity [1]: Not Active
Activity [2]: Active
Compound: Cc1ns/c(=N\C(=N\c2ccccc2)c2ccccc2)n1Cc1ccc(C(=O)O)cc1

Activity [1]: Not Active
EC50 [5]: 1.6 µM
Compound: Cc1ns/c(=N\C(=N\c2ccccc2)c2ccccc2)n1Cc1cccc(O)c1
Activity (CFBE41o- [3]): Non-Toxic
Activity (CFBE41o- [4]): Toxic

Compound: Cc1ns/c(=N\C(=N\c2ccccc2)c2ccccc2)n1Cc1cccc(F)c1
Activity (CFBE41o- [3]): Non-Toxic

Activity [6]: Active
Activity [7]: inactive
Compound: CC(C)C[C@@H](C=O)NC(=O)[C@H](CC(C)C)NC(=O)[C@H](CC(C)C)NC(=O)OCc1ccccc1

Activity [8]: Active
Activity [9]: Active
Compound: Cc1nn(C)cc1S(=O)(=O)NC(=O)c1ccc(-n2ccc(OCC(C)(C)C(F)(F)F)n2)nc1N1C[C@@H](C)CC1(C)C

Compound: CCC(=O)N1CCN(c2ccc(-n3c(=O)ccc4cnc5ccc(-c6cnc7ccccc7c6)cc5c43)cc2C(F)(F)F)CC1
Activity (CFBE41o- [10]): Active

Compound: Cc1ccccc1Cn1c(C)ns/c1=N\C(=N\c1ccccc1)c1ccccc1
Activity (CFBE41o- [3]): Non-Toxic

Compound: Cc1ns/c(=N\C(=N\c2ccccc2)c2ccccc2)n1Cc1ccc(Br)cc1
Activity (CFBE41o- [3]): Non-Toxic
Activity (CFBE41o- [11]): Active

Activity [1]: Not Active
Compound: Cc1ns/c(=N\C(=N\c2ccccc2)c2ccccc2)n1Cc1ccccc1N
Activity (CFBE41o- [3]): Non-Toxic
Activity (CFBE41o- [4]): Toxic

Compound: C[C@@H]1COCCN1c1cc(=O)n2c(n1)N(Cc1cncc(Cl)c1)[C@H](C(F)(F)F)CC2
Activity (CFBE41o- [12]): inactive

Activity [1]: Not Active
Compound: Cc1ns/c(=N\C(=N\c2ccccc2)c2ccncc2)n1Cc1ccccc1
Activity (CFBE41o- [3]): Non-Toxic
Activity (CFBE41o- [11]): inactive

Compound: Cc1ns/c(=N\C(=N\c2ccccc2)c2ccccc2)n1Cc1cccc(Cl)c1
Activity (CFBE41o- [3]): Non-Toxic

Compound: CNc1cccc(Cn2c(C)ns/c2=N\C(=N\c2ccccc2)c2ccccc2)c1
Activity (CFBE41o- [3]): Non-Toxic
Activity (CFBE41o- [11]): Active

Compound: Cc1cccc(Cn2c(C)ns/c2=N\C(=N\c2ccccc2)c2ccccc2)c1
Activity (CFBE41o- [3]): Non-Toxic
